Assay results: the EternaBench riboswitch data

Test system: MS2 coat protein
Assay: apparent Kd, MS2 coat protein; higher = weaker binding; RNA-MaP array; FMN 200 µM where present
Method in brief: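 The apparent Kd is reported as the median of filtered per-cluster binding-curve fits. To get these curves, designs transcribed by stalled E. coli RNA polymerase on Illumina sequencing-chip clusters were titrated with SNAP-549-labelled MS2 coat protein from 0.7 or 1.5 nM, doubling to 3 µM. Titrations were run without and then with constant ligand in 100 mM Tris-HCl pH 7.5, 80 mM KCl, 4 mM MgCl2, BSA, DTT, yeast tRNA and Tween-20, and green signal was normalised to red-channel RNA signal and control-cluster median Fmax.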

[1] = designed as: ON switch for flavin mononucleotide, no ligand
[2] = ligand present: flavin mononucleotide, designed as: ON switch for flavin mononucleotide
[3] = designed as: OFF switch for flavin mononucleotide, no ligand
[4] = ligand present: flavin mononucleotide, designed as: OFF switch for flavin mononucleotide

Sequence | apparent Kd [1] [nM] | apparent Kd [2] [nM] | apparent Kd [3] [nM] | apparent Kd [4] [nM]
ACAAAUCCUGACAUGAGGAUCACCCAUGUUAGAUUGUUAUGUCAGGAUAUUAUCUGGCAACCAGAUGAGAAGGGACGAUUUGUG | 722 | 64.7 |  | 
ACAAGACAUGAGGAUCACCCAUGUAAAGAAAACGCAGGAUAUGCAAAAAAAUUCAUGGGUGCAGAAGGGCGAAAAA | 68.1 | 322 |  | 
ACAAGAUCAGGAUAUACAUGAGGAUCACCCAUGUAUAUAAAAAAAAAACUUUCUUCAUGUAGAAGGGAUCUUGU |  |  | 17.4 | 46
ACACAUGAGGAUCACCCAUGUAGCUGGCGUCUGCGCCAGCCACAGGAUAUACGGCUACACAAGCCGUAGAAGGGUGAUAAACAC | 62.9 | 27.2 |  | 
ACACGACAUGAGGAUCACCCAUGUUUCCGAUUCACAGGAUAUGGGACAUCCGGAGGGUGACCAGAAGGGUGACUCG | 151 | 28.3 |  | 
ACAGAAGCACCCGGAACCGGACAAUGAGAAGGCCACGCACAUGAGGAUCACCCAUGUAAAGCUAUGGAGGAUAUCAUGAUGGAU | 40.3 | 5.64 |  | 
ACAGACCAACAGAAGGGUGAGGUGUUGUUCUUCACAGGAUAUGUUGGCAACAUGAGGAUCACCCAUGUUGGUUUUGAAGUACGU | 16.3 | 4.68 |  | 
ACAGAGCCUGACAUGAGGAUCACCCAUGUUAGAUUGUUAUGUUAGGAUAUUGUCUAGCAACUAGACAAGAAGGGAUGCUCUGUG | 20.1 | 14.3 |  | 
ACAUAAAUUCGAGGAUAUCGGUGAAAUAAUUUACGAGAAGGCGAUAAUAGUUAUAGACUUAUAGACAUGAGGAUCACCCAUGUA | 30.3 | 27.6 |  | 
ACAUACAUUCGAGGAUAUCGGUGAACAAAUUAACGAGAAGGCGAUAUAAGUUUUAAUCUUAUGAACAUGAGGAUCACCCAUGUA | 26.4 | 24.3 |  | 
ACAUACAUUCGAGGAUAUCGGUGAGAAAUCUUACGAGAAGGCGAUUCAUGAUUUAUUAUCCUGGACAUGAGGAUCACCCAUGUA | 97.5 | 61.1 |  | 
ACAUACUCUCGAGGAUAUCGUAUGGAAAAGAAACGAGAAGGCGAAUGUUAAUUUCUAAUACAUGACAUGAGGAUCACCCAUGUA | 30.4 | 27.3 |  | 
ACAUAGUGAGGAUAUGCUGCUCGUCACUUGCGUGAUGAGUAGCAGAAGGCACAUGAGGAUCACCCAUGUAAAAA |  |  | 40.5 | 55
ACAUCUCGAGCCGACGGGAGAGUACAUGAGGAUCACCCAUGUGAGGAUAUCCCUGAGAAGACGGCGGAGAAGGCACUGGGUAGG |  |  | 6.33 | 10.4
ACAUGAGGAUCACCCAUGUAAAAUGAAGAAGGUAUAUACUUGAGGAUCACCCAUGUACAUGGGAAUAAGGAUAUUCUAAUAAUU | 13.5 | 12.6 |  | 
ACAUGAGGAUCACCCAUGUAACAUGUGAAUUAAUUCUUUAACAGAAGGCGAAUAUAUAACAUUGUCGAGGAUAUGUACUUAUGU |  |  | 9.85 | 7.41
ACAUGAGGAUCACCCAUGUACAGGGUUUAGUUUCAUUGUUUGAAGGAUAUACUUAGUUAGUUGUUGUAGAAGGUCAUAUUUUAU |  |  | 203 | 265
ACAUGAGGAUCACCCAUGUAUUACAUGGUUAAGUUUAUUAACAGAAGGCGAAAAUACCAAUUGAUCGAGGAUAUGUAAUCAAUU |  |  | 33.8 | 43.2
ACAUGAGGAUCACCCAUGUAUUACAUGGUUAAGUUUAUUAACAGAAGGCGAAAAUACCACUUUUUCGAGGAUAUGUUUUCUAUA |  |  | 47.4 | 61.6
ACAUGAGGAUCACCCAUGUAUUACAUGGUUAAGUUUAUUAACAGAAGGCGAAAUUACCACUUUUUCGAGGAUAUGUUUUCUAUA |  |  | 45.1 | 58.4
ACAUGAGGAUCACCCAUGUAUUUGUAGGAUAUACUGUAUUGUUUAUUACUCUAAUUAAUAUGUUUGUAGAAGGACAUUGCAUGA |  |  | 8.39 | 9.86
ACAUGAGGAUCACCCAUGUGAAACCAAUGGCUGACUUUGAGCUAGGAUAUUUGUGCAUAUCAAACAAAGAAGGAGCAUUACUGG |  |  | 41.1 | 37.9
ACAUGAGGAUCACCCAUGUGAACAUAGGAUAUUGGUGAUCAGGCGUGUUAUACAGGAUAUGUCUGCGAGAAGGGUGCACGUUGC | 676 | 231 |  | 
ACAUGAGGAUCACCCAUGUGAGGAUCUCCCAUGUUAUAUUUCAGAAGGCUCGUGUGUUUGAUGAGAGAGGAUAUGGAAUAUACG |  |  | 73.7 | 49.7
ACAUGAGGAUCACCCAUGUGAUGAUCUUCCAUGUCAUAUUUCAGAAGGCACGCAUGUUUAAUGAGUGAGGAUAUGGAAUAUGCG |  |  | 802 | 553
ACAUGAGGAUCACCCAUGUGAUGAUCUUCCAUGUCAUAUUUCAGAAGGCUCGCAUGUUUGAUGAGAGAGGAUAUGGAAUAUGCG |  |  | 790 | 368
ACAUGAGGAUCACCCAUGUUAAGCGAGGAUAUUUCACUGCACAUGAGGUUCGCCCAUGUCCUGCGGAAGAAGGUGCAAAUAAUU | 48.1 | 23.4 |  | 
